Experimental findings from ChEMBL document CHEMBL3414472, “Synthesis, SAR, and series evolution of novel oxadiazole-containing 5-lipoxygenase activating protein inhibitors: discovery of 2-[4-(3-{(r)-1-[4-(2-amino-pyrimidin-5-yl)-phenyl]-1-cyclopropyl-ethyl}-[1,2,4]oxadiazol-5-yl)-pyrazol-1-yl]-N,N-dimethyl-acetamide (BI 665915)” (J Med Chem, 2015) are described below.

In brackets after ≈: the same amount, converted by molar mass.

The IC50 is the concentration that inhibits the measured activity by half. By solubility (thermodynamic) is commonly meant the concentration in solution at equilibrium with solid. As usually defined, the inhibition is the percentage by which the read-out fell short of the control.

Chain of Cytochrome P450 2C9 (P11712 whole entry): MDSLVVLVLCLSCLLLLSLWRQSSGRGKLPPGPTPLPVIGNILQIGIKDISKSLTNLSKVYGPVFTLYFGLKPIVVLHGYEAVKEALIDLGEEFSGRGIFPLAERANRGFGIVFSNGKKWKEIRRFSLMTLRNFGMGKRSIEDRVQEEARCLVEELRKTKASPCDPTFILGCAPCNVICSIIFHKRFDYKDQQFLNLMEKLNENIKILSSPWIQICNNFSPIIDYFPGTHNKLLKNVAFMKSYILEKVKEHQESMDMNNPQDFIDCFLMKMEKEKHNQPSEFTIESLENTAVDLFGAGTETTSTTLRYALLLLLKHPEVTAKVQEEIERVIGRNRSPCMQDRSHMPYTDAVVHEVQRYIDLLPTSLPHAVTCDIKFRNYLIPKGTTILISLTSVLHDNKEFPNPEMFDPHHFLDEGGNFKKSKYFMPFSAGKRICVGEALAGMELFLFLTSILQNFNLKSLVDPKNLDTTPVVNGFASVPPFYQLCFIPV

The first series concerns the target T1, Arachidonate 5-lipoxygenase-activating protein (Homo sapiens, UniProt P20292).
T1 sequence (P20292 whole entry): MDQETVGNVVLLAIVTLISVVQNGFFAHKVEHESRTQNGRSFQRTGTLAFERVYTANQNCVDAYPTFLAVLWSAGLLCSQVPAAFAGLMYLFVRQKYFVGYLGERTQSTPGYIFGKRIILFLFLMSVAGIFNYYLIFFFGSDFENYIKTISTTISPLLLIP
Kind of series: Inhibition of FLAP in calcimycin-stimulated human whole blood assessed as inhibition of LTB4 synthesis preincubated for 15 mins followed by calcimycin stimulation measured after 30 mins.
Settings: not given; call rule not given here
In a few lines:
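Heparinized human volunteer blood preincubated with compound 15 min at 37 °C, 5 % CO2; calcimycin 100 µM final, 30 min at 37 °C; spun 2000 rpm 5 min at 4 °C. Supernatant LTB4 measured by HTRF competition (LTB4-XL665 plus anti-LTB4 cryptate, 2 h room temperature). Geometric mean (n ≥ 3) of duplicate 10-point curves.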
Take `Cn1cc(-c2nc(C3(c4ccc(-c5cnc(N)nc5)cc4)CC(C)(C)C3)no2)cn1`: the IC50 is 1.5 µM.

Take `Nc1ncc(-c2ccc(C3(c4noc(-c5cocn5)n4)CCC3)cc2)cn1`: the IC50 came out at 0.31 µM.

For the compound `CC(C)C(c1ccc(-c2cnc(N)nc2)cc1)c1noc(-c2cnn(C)c2)n1` (racemic), the IC50 came out at 0.19 µM.

On to `Nc1ncc(-c2ccc(C3(c4noc(-c5c[nH]cn5)n4)CCC3)cc2)cn1`, for which the IC50 was 0.27 µM.

Regarding `Nc1ncc(-c2ccc(C3(c4noc(-c5ccccc5)n4)CCC3)cc2)cn1`, the IC50 worked out at 0.47 µM.

In the case of `CN(C)C(=O)Cn1cc(-c2nc([C@@](C)(c3ccc(-c4cnc(N)cn4)cc3)C3CC3)no2)cn1`, the IC50 was 0.073 µM.

`Nc1ncc(-c2ccc(C3(c4noc(-c5cncnc5)n4)CCC3)cc2)cn1`: the IC50 was found to be 0.34 µM.

Consider `Cn1cc(-c2nc([C@](C)(c3ccc(-c4cnc(N)nc4)cc3)C3CC3)no2)cn1`, for which the IC50 was found to be 0.35 µM.

For the compound `Nc1ncc(-c2ccc(C3(c4noc(-c5cn[nH]c5)n4)CCC3)cc2)cn1`, the IC50 was 0.11 µM.

With `CC(C)[C@](C)(c1ccc(-c2cnc(N)nc2)cc1)c1noc(-c2cnn(C)c2)n1`, the half-maximal inhibitory concentration (IC50) was determined as 0.033 µM.

For `Cn1cc(-c2nc([C@@](C)(c3ccc(-c4cnc(N)nc4)cc3)C3CC3)no2)cn1`, the IC50 came out at 0.015 µM.

For the compound `CN(C)CCn1cc(-c2nc(C3(c4ccc(-c5cnc(N)nc5)cc4)CCC3)no2)cn1`, the IC50 worked out at 0.047 µM.

In the case of `Cn1cc(-c2nc(C(C)(C)c3ccc(-c4cnc(N)nc4)cc3)no2)cn1`, the IC50 came to 0.093 µM.

For `CC(C)[C@@](C)(c1ccc(-c2cnc(N)nc2)cc1)c1noc(-c2cnn(C)c2)n1`, the IC50 amounted to 0.36 µM.

For `Nc1ncc(-c2ccc(C3(c4noc(-c5nc[nH]n5)n4)CCC3)cc2)cn1`, the IC50 turned out to be 2.7 µM.

As for `CN(C)C(=O)Cn1cc(-c2nc([C@@](C)(c3ccc(-c4ccc(N)nc4)cc3)C3CC3)no2)cn1`, the IC50 was 0.066 µM.

Turning to `CS(=O)(=O)Nc1nc(C2(c3ccc(-c4cnc(N)nc4)cc3)CCC2)no1`, the IC50 was more than 5 µM.

In the case of `Nc1ncc(-c2ccc(C3(c4noc(-c5ccnnc5)n4)CCC3)cc2)cn1`, the IC50 is 0.24 µM.

Consider `Nc1ncc(-c2ccc(C3(c4noc(-c5cnccn5)n4)CCC3)cc2)cn1`, for which the IC50 is 0.36 µM.

The target of a further series is T2, Cytochrome P450 3A4 (Homo sapiens, UniProt P08684). As to the kind of experiment: Inhibition of CYP3A4 in human liver microsomes using midazolam as substrate preincubated for 10 mins followed by NADPH addition measured after 6 mins. The class given is ADME.
T2 sequence (P08684 whole entry): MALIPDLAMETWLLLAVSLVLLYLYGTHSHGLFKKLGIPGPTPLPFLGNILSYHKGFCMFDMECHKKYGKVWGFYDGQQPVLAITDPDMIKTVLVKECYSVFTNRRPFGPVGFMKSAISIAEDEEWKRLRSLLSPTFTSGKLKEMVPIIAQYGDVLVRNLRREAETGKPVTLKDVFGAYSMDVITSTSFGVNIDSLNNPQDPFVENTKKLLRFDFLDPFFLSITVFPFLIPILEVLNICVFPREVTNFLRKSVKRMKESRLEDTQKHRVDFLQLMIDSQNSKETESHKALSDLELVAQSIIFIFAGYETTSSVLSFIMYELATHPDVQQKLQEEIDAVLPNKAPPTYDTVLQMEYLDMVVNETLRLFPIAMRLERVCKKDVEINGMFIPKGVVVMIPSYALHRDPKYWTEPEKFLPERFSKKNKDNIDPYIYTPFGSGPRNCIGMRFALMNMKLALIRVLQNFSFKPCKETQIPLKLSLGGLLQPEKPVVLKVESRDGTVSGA
Settings: not given
In a few lines:
(§1)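 Human liver microsomes (0.05 mg/mL protein) with cocktail substrates: 4 µM diclofenac (2C9), 3 µM dextromethorphan (2D6), 2.5 µM midazolam (3A4). Compound in 0.1 M potassium phosphate pH 7.4 preincubated 10 min at 37 °C; NADPH added, reaction 6 min at 37 °C.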
In general terms: Microsomes from liver hold many membrane-bound enzymes, among them those of drug oxidation.
`CC(C)(O)Cn1cc(-c2nc(C3(c4ccc(-c5cnc(N)nc5)cc4)CCC3)no2)cn1` registered an IC50 of more than 30 µM.

Test system in a further series: not listed separately
Kind of series: Aqueous equilibrium solubility of the compound in crystalline form in citric acid/disodium phosphate buffer at pH 6.8 after 24 hrs of rotation by HPLC analysis. The class given is physicochemical.
Settings: not given
In outline:
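Saturated solution of crystalline material in citric acid/disodium phosphate buffer pH 6.8 rotated 24 h; after centrifugation and filtration, dissolved concentration measured by HPLC.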
With `COCCn1cc(-c2nc(C3(c4ccc(-c5cnc(N)nc5)cc4)CCC3)no2)cn1`, the thermodynamic solubility at 24 h came out at 9.3 µg/mL (≈ 22.3 µM).

`CC(C)(O)Cn1cc(-c2nc(C3(c4ccc(-c5cnc(N)nc5)cc4)CCC3)no2)cn1` displayed a solubility (thermodynamic) at 24 h of 3.1 µg/mL (≈ 7.18 µM). Against the preceding compound, the solubility thermodynamic at 24 h is about 3-fold lower.

In turn, `Cn1cc(-c2nc(C3(c4ccc(-c5cnc(N)nc5)cc4)CCC3)no2)cn1` gave a solubility (thermodynamic) at 24 h of 0.03 µg/mL (≈ 0.0803 µM).

For `Nc1ncc(-c2ccc(C3(c4noc(-c5cn[nH]c5)n4)CCC3)cc2)cn1`, the solubility (thermodynamic) at 24 h worked out at 0.4 µg/mL (≈ 1.11 µM).

`CN(C)CCn1cc(-c2nc(C3(c4ccc(-c5cnc(N)nc5)cc4)CCC3)no2)cn1` had a thermodynamic solubility at 24 h of 270 µg/mL (≈ 627 µM).

In the next series the target is hERG (KCNH2) (Homo sapiens, UniProt Q12809). As to the kind of experiment: Inhibition of human ERG expressed in HEK293 cells assessed as change in tail current at 11 uM by manual patch clamp assay relative to control. It is filed as cell-based. The settings on record: HEK293 cells that express hERG. In a few lines: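 Whole-cell manual patch clamp on HEK293 cells stably expressing human ERG, at room temperature (20-22 °C) in a perfusion chamber. Change in hERG tail current amplitude during the hyperpolarizing step measured with escalating compound concentrations.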
Chain of hERG (KCNH2) (Q12809 whole entry, the tested form may be a part): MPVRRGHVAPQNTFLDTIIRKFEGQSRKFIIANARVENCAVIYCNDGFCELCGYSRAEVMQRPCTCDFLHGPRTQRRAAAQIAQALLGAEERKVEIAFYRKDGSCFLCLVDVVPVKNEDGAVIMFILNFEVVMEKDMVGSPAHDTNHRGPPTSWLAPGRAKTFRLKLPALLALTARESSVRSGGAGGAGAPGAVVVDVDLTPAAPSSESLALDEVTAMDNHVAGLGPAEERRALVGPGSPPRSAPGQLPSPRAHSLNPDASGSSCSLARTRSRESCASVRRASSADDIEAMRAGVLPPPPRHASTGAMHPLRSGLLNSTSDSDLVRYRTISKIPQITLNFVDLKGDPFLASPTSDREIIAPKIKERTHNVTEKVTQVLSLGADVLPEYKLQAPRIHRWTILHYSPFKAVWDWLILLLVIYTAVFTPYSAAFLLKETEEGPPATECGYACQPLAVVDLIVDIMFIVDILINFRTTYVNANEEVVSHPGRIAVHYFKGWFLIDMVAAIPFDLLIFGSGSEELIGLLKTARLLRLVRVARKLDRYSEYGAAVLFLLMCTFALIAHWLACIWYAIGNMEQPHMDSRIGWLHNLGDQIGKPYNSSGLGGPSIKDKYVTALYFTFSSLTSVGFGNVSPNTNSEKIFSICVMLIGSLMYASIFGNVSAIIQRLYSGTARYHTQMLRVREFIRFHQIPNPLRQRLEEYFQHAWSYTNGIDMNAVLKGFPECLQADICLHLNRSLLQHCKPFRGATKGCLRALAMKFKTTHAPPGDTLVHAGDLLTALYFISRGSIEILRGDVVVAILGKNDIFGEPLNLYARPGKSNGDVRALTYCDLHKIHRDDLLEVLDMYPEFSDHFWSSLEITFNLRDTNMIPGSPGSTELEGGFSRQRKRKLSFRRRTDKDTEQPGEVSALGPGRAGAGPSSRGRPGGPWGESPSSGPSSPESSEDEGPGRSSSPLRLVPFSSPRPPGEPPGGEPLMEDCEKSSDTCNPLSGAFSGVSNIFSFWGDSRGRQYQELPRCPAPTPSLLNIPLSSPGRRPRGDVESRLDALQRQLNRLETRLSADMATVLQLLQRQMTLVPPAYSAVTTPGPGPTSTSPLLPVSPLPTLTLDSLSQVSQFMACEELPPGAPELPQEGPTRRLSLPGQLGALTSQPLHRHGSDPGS
Turning to `CC(C)(O)Cn1cc(-c2nc(C3(c4ccc(-c5cnc(N)nc5)cc4)CCC3)no2)cn1`, the inhibition at 11 µM amounted to 51%.

Another series deals with Cytochrome P450 2D6 (Homo sapiens, UniProt P10635). Kind of series: Inhibition of CYP2D6 in human liver microsomes using dextromethorphan as substrate preincubated for 10 mins followed by NADPH addition measured after 6 mins. It is filed as ADME.
Chain of Cytochrome P450 2D6 (P10635 whole entry): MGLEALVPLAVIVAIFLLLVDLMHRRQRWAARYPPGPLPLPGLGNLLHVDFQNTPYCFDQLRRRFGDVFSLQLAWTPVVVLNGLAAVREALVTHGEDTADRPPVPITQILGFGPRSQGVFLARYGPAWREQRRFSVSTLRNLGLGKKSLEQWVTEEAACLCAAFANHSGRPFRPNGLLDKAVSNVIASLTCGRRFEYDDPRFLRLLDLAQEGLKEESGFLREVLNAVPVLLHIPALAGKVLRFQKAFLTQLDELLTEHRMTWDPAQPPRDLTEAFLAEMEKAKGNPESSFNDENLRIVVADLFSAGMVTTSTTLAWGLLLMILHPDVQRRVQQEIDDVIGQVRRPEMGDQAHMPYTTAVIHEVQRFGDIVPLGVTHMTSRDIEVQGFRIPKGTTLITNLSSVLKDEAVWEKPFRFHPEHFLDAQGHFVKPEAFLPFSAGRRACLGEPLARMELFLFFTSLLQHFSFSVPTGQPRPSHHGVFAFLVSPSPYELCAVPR
Settings: not given
In a few lines:
as §1
On to `CC(C)(O)Cn1cc(-c2nc(C3(c4ccc(-c5cnc(N)nc5)cc4)CCC3)no2)cn1`, for which the IC50 was 3 µM.

With `CN(C)CCn1cc(-c2nc(C3(c4ccc(-c5cnc(N)nc5)cc4)CCC3)no2)cn1`, the IC50 stood at 10 µM.

The next series concerns the target Cytochrome P450 2C9 (Homo sapiens, UniProt P11712). As to the kind of experiment: Inhibition of CYP2C9 in human liver microsomes using dichlofenac as substrate preincubated for 10 mins followed by NADPH addition measured after 6 mins. It is filed as ADME.
Settings: not given
In a few lines: as §1
`CC(C)(O)Cn1cc(-c2nc(C3(c4ccc(-c5cnc(N)nc5)cc4)CCC3)no2)cn1`: half-maximal inhibition (IC50) was put at 6 µM.

Compound `CN(C)CCn1cc(-c2nc(C3(c4ccc(-c5cnc(N)nc5)cc4)CCC3)no2)cn1` registered an IC50 of 7 µM.

Another series addresses T2, Cytochrome P450 3A4. Kind of series: Inhibition of CYP3A4 in human liver microsomes using midazolam as substrate at 30 uM preincubated for 10 mins followed by NADPH addition measured after 6 mins. The class given is ADME. Particulars: 0.1 h.
Regarding `CN(C)CCn1cc(-c2nc(C3(c4ccc(-c5cnc(N)nc5)cc4)CCC3)no2)cn1`, the “inhibition (INH)” value is “Not Active”.
